The nature of data set [1]: Aqueous solubility of the compound. It counts as physicochemical.
The next data set concerns the target T1, Androgen receptor (Homo sapiens, UniProt P10275).
T1 sequence (P10275 whole entry): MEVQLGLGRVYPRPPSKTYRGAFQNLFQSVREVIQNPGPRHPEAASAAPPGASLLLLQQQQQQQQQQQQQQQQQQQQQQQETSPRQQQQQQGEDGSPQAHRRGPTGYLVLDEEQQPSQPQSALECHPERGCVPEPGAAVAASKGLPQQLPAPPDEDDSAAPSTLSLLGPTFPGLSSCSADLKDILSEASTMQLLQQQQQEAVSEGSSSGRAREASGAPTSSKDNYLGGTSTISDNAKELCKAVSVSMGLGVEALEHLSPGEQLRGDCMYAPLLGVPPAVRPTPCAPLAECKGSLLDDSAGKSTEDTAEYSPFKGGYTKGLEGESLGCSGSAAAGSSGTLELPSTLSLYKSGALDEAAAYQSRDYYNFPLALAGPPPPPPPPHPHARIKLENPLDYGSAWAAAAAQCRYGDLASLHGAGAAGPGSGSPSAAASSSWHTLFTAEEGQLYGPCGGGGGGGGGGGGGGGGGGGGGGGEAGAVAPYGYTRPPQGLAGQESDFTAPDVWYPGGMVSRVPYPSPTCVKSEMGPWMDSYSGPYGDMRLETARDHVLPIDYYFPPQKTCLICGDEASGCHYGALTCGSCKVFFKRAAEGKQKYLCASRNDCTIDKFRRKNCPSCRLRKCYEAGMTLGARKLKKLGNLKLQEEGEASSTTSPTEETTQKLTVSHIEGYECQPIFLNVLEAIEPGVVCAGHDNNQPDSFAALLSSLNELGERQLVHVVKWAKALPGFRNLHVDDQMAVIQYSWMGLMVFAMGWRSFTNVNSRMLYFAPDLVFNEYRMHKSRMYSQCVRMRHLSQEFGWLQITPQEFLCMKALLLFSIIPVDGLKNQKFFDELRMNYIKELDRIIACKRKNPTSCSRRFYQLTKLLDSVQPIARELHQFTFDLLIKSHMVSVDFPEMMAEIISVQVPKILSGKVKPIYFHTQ
As to the kind of experiment: Agonist activity at androgen receptor expressed in C2C12 mouse cells by luciferase reporter transactivation assay. It counts as functional, cell-based. Background: Reporter assays use an easily measured gene product as a stand-in for the process of interest.

The nature of data set [2]: (§1) Cmax in Sprague-Dawley rat at 10 mg/kg, po. It counts as ADME, organism-based. Also on record: dose 10 mg/kg, route oral. The following applies: in vivo.
A short description of data set [3]: AUC(0-4h) in Sprague-Dawley rat at 10 mg/kg. Also noted: time < 5 hr, dose 10 mg/kg. Particulars: plasma. It counts as ADME, organism-based.
Data set [4] can be described thus: Half life in Sprague-Dawley rat at 10 mg/kg, po and 5 mg/kg, iv. It counts as ADME, organism-based. Particulars: in vivo. The method, boiled down:
(§2)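 Rat pharmacokinetics used 5 mg/kg i.v. and 10 mg/kg p.o. dosing. Oral bioavailability (F%), half-life, oral Tmax and total body clearance were derived from plasma concentrations.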

The nature of data set [5]: Bioavailability in Sprague-Dawley rat at 10 mg/kg, po. It counts as ADME, organism-based. Particulars: in vivo. The method, boiled down: as §2
Data set [6] is described as follows: as §1. Also on record: dose 10 mg/kg, route oral. It counts as ADME, organism-based. Particulars: in vivo. This is another data set of the same source.
Data set [7] can be described thus: Tmax in Sprague-Dawley rat at 10 mg/kg, po. It counts as ADME, organism-based. The following applies: in vivo. Also on record: dose 10 mg/kg, route oral. The method, boiled down: as §2
A short description of data set [8]: Clearance in Sprague-Dawley rat at 10 mg/kg, po and 5 mg/kg, iv. It counts as ADME, organism-based. Particulars: in vivo. The method, boiled down:
as §2

The next data set has as its target T2, Glucocorticoid receptor (Homo sapiens, UniProt P04150).
T2 sequence (P04150 whole entry): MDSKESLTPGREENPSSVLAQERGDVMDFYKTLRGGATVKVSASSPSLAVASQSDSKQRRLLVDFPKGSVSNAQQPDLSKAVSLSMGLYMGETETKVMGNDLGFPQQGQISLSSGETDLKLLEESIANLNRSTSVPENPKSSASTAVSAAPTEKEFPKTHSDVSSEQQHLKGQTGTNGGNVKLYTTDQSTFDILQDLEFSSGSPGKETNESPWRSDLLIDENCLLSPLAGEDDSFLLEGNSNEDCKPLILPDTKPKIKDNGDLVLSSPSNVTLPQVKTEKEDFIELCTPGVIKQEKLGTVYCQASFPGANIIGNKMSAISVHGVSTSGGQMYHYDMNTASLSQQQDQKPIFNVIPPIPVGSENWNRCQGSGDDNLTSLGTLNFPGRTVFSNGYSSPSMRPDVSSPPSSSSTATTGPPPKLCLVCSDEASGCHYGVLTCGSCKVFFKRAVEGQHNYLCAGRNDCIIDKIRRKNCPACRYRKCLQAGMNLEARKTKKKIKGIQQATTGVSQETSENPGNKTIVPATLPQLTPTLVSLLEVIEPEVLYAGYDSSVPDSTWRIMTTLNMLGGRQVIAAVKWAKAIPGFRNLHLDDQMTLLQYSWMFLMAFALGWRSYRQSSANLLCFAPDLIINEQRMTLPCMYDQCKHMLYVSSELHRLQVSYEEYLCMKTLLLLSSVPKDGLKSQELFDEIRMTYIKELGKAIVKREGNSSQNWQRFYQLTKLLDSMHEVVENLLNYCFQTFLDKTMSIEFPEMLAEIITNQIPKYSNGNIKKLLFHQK
As to the kind of experiment: Binding affinity to glucocorticoid receptor.

In a further data set the target is T3, Aromatase (Homo sapiens, UniProt P11511).
T3 sequence (P11511 whole entry): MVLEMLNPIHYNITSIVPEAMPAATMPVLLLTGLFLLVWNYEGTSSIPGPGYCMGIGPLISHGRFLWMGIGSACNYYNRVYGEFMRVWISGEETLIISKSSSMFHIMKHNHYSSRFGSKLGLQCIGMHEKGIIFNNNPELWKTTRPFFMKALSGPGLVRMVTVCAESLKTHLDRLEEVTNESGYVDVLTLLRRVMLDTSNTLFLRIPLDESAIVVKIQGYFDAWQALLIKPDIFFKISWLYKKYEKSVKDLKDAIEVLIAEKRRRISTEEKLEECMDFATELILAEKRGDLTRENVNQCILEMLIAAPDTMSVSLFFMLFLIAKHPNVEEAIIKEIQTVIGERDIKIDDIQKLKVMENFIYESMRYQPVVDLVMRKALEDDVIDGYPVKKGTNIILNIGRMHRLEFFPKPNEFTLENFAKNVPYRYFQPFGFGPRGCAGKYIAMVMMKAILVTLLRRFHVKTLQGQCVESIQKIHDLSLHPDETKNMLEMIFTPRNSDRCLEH
As to the kind of experiment: Inhibition of aromatase.

The nature of data set [9]: Toxicity against human hepatocyte. It counts as cell-based. Particulars: hepatocytes.
In another data set the target is Cytochrome P450 2C19 (Homo sapiens, UniProt P33261). As to the kind of experiment: Inhibition of CYP2C19. It counts as ADME.
In another data set the target is Cytochrome P450 2C9 (Homo sapiens, UniProt P11712). As to the kind of experiment: Inhibition of CYP2C9. It counts as ADME.
For another data set, the target named is Cytochrome P450 3A4 (Homo sapiens, UniProt P08684). As to the kind of experiment: Inhibition of CYP3A4. It counts as ADME.
A further data set concerns the target hERG (Homo sapiens, UniProt Q12809). Put plainly: Inhibition of hERG at 30 uM by patch clamp method. It counts as toxicity. A general note: Block of hERG is tested as a sign of cardiac risk.

In brackets after ≈: the same amount, converted by molar mass.

The values below come from ChEMBL document CHEMBL1145402, “Discovery of potent and muscle selective androgen receptor modulators through scaffold modifications” (J Med Chem, 2007).

Cytochrome P450 2C9, sequence (P11712 whole entry): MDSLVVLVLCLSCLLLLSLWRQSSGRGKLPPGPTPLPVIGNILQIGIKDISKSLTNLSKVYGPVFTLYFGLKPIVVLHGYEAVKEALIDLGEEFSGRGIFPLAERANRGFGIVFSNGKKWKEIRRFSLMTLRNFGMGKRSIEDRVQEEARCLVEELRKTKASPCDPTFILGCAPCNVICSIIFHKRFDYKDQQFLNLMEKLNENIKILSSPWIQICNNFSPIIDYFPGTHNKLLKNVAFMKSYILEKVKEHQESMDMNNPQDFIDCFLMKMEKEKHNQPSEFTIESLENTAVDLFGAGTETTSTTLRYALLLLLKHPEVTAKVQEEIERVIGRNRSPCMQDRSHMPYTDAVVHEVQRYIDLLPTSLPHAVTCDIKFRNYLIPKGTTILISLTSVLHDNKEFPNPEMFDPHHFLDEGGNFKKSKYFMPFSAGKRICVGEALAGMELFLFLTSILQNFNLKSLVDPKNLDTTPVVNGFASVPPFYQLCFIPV
hERG, sequence (Q12809 whole entry): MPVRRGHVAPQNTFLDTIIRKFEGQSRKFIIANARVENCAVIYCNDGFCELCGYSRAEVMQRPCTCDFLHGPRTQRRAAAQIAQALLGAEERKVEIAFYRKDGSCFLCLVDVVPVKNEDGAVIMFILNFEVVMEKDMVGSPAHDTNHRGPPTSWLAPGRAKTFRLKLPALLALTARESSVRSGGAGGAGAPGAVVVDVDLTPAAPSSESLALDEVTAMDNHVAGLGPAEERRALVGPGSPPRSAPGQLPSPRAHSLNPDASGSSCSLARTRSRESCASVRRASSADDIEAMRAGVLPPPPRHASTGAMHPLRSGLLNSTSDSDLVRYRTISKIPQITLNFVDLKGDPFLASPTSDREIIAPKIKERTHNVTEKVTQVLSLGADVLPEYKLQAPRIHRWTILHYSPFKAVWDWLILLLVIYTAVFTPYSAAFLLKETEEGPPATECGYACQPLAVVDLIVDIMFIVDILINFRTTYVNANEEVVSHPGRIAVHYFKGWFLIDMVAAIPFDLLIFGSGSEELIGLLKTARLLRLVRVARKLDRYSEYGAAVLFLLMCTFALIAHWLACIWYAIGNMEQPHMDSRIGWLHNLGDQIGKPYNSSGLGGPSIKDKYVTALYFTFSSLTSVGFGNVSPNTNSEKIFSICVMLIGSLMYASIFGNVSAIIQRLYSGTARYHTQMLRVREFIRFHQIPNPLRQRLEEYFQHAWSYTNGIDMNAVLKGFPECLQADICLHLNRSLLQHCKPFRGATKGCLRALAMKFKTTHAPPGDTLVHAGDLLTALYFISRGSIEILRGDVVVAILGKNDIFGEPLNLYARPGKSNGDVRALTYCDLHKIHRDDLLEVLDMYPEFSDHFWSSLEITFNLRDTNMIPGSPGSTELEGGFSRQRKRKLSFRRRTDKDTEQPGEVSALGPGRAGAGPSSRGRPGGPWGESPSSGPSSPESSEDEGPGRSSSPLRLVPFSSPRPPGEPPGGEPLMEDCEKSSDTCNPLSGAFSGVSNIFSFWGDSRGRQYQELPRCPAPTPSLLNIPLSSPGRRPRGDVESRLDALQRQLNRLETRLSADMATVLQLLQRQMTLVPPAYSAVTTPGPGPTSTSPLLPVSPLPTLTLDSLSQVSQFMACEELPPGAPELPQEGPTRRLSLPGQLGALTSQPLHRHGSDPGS
Cytochrome P450 2C19, sequence (P33261 whole entry): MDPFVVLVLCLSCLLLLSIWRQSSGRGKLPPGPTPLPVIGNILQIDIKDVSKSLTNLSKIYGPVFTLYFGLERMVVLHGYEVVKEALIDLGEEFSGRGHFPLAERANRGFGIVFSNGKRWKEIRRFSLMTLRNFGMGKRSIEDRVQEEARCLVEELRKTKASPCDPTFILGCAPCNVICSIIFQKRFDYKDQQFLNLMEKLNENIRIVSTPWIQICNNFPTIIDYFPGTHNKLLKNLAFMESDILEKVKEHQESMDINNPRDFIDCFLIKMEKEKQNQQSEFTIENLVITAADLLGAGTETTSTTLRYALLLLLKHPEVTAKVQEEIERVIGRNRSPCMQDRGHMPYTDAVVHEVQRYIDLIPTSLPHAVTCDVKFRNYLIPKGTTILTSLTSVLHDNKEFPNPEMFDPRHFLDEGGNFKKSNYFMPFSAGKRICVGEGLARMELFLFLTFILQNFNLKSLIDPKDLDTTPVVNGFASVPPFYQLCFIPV
Cytochrome P450 3A4, sequence (P08684 whole entry): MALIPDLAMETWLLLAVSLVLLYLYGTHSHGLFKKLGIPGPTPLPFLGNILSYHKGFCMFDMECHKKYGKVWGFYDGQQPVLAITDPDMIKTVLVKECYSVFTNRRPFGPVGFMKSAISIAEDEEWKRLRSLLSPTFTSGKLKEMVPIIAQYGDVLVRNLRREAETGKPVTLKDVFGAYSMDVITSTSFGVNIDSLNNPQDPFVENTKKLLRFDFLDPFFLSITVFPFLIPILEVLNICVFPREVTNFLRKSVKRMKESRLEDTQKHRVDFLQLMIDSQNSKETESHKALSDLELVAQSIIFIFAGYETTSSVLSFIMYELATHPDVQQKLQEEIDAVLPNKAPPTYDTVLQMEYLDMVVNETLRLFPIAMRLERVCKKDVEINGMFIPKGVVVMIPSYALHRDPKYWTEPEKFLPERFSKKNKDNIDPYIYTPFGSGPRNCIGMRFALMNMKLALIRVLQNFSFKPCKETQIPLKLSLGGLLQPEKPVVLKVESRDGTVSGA

A word on the solubility: it is the dissolved amount per volume that the medium holds. For orientation: EC50 means the concentration that produces a half-maximal response. A high value points to lower potency in that assay. What is called Cmax is the peak of the concentration-time curve. The term AUC(0-t) denotes the area under the concentration-time curve up to a stated or last time point. A higher AUC(0-t) goes with more exposure. One may read the half-life as the time needed for the level to fall by half in the phase considered. As usually defined, the bioavailability is dose-corrected exposure relative to a reference, in per cent. Low readings indicate poor availability, high ones good availability. For orientation: Tmax means the time from dosing to the highest level. Usually Ki stands for the equilibrium dissociation constant of an inhibitor or competing ligand from its target. A word on the IC50: it is the concentration that gives 50% inhibition. As a reminder, the inhibition is the drop in the measured response relative to a control, in per cent. The low end stands for a weak effect, the high end for a strong effect. In turn, `CC[C@H]1[C@@H]2[C@@H](O)CCN2C(=O)N1c1ccc(C#N)c(Cl)c1C` came in with a solubility in data set [1] of 242 µg/mL (≈ 757 µM). Moreover, at Androgen receptor, it took 0.0018 µM to reach a half-maximal effect (EC50). For the same compound, the results for the Cmax in data set [2] and in data set [6] were 3100 nM and 2100 nM, respectively. In data set [3], this compound showed an AUC(0-t) at 5 h of 6.08 µM·h. The half-life in data set [4] was 5.5 h. The bioavailability in [5] stood at 65%. In addition, the Tmax in [7] was 0.8 h. In addition, the clearance in [8] was determined as 58 mL/min/kg. Also, on Glucocorticoid receptor, the Ki is above 10 µM. Moreover, the half-inhibitory concentration (IC50) against Aromatase was above 100 µM; in data set [9], above 200 µM; against Cytochrome P450 2C19 it was 7.6 µM; on Cytochrome P450 2C9 it was above 40 µM; at Cytochrome P450 3A4, above 40 µM. Besides, at hERG, at 30 µM the inhibition was 6%.
